CHT inh: inhibitors of human choline transporter CHT | Q9GZV3 | 0.86% of 310,000 active | CHT-expressing cells, membrane potential dye, choline response; active compounds read low | B-score at 10 µM;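 active = B-score over 3 SD under the library average, and starting fluorescence ratio not unusually high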;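 also: choline stimulus applied at its EC90 after an EC20 pre-addition; B-score computed on integrated fluorescence ratio after choline addition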
Target sequence (Q9GZV3 whole entry, looked up): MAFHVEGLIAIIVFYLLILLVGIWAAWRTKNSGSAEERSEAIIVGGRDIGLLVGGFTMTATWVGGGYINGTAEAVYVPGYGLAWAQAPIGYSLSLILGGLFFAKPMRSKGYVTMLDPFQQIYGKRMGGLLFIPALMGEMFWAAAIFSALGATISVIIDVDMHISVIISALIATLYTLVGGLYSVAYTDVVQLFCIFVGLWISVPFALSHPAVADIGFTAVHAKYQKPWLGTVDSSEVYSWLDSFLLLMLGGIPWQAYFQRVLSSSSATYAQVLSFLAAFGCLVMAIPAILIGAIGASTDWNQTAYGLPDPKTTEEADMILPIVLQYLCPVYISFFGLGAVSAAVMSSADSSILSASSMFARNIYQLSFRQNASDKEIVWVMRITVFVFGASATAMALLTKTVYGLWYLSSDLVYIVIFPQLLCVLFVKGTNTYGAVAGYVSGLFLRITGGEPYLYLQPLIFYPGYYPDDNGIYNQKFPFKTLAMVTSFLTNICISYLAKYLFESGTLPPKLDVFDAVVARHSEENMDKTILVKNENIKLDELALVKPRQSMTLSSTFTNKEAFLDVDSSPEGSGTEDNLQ
CHT PAM: allosteric activators of human choline transporter CHT | Q9GZV3 | CHT-expressing cells, membrane potential dye, choline EC20; active compounds read high; LV-AA mutant CHT in HEK293 cells | B-score at 10 µM | 0.49% of 310,000 active | AID 488977;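 active = initial fluorescence not abnormally high and integrated response B-score, plate-corrected, over 3 SD above library mean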
pCIP destab: p/CIP protein destabilization | F442A p/CIP-EGFP cells, EGFP fluorescence, 16 h | decrease of EGFP signal, % at 10 µM | 0.01% of 290,000 active | AID 1984;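 active = EGFP signal decrease of at least 30% at 10 µM or well 3 SD below plate mean, unless failing retest; inactive = the rest, including hits failing retest or dose response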
T cell modulator: modulates CD8 T cell binding to vesicles | 0.068% of 330,000 active | response (vesicle binding), % at 7 µM | 2C CD8+ T cell-vesicle binding, flow cytometry; active compounds read low;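 active = response, share of CD8 T cells binding vesicles, and their 90th percentile fluorescence all below set limits, cut at about 80% in these data, passing the limit was not always enough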;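 also: values below 100% mean blocked vesicle binding to the CD8+ T cells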
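System: murine 2C transgenic CD8+ T lymphocytes; also added: QL9-loaded Drosophila micro-vesicles; times: binding 1.5 h at 37 °C; measured by: flow cytometry, PE anti-B7-1 (FL2) versus Alexa647 anti-CD8 (FL8), PFA-fixed; control set: Peptide-free naked vesicles (low) and QL9 vesicles with 0.7% DMSO vehicle (high)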
GPR7 antagonist: human neuropeptides B/W receptor 1 antagonism; P48145; GPR7-expressing cells, fluorescence antagonist assay; inhibition, % at 4.4 µM; 1.1% of 290,000 active; AID 1861; in the data active = inhibition above about 16%, passing the limit was not always enough;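 also: cells stimulated with the agonist NPW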
DSG3 Ab inh: blocks pemphigus antibody binding to human desmoglein-3 | DSG3-coupled beads, scFv-anti-DSG3-GFP binding, flow cytometry; active compounds read low | 0.48% of 310,000 active | P32926 | binding (percent of control), % at 10 µM;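 active = binding more than 3 SD below its plate's average and above zero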;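 also: hits lower antibody fragment binding to DSG3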
A number is an active result; i = inactive; nt = no result shown. In the library only some 2.3% were active in any assay of this set; here they are far more common.

SMILES | CHT inh | CHT PAM | pCIP destab | T cell modulator | GPR7 antagonist | DSG3 Ab inh
C[C@@H]1CCCCO[C@@H](CN(C)S(=O)(=O)c2cn(C)cn2)[C@@H](C)CN([C@H](C)CO)C(=O)c2cc(NC(=O)Nc3ccc(C(F)(F)F)cc3)ccc2O1 | nt | nt | nt | nt | nt | i
CCCCCCCCn1c2c(c(=N)c3ccccc31)CCC2 | nt | nt | i | nt | 67 | nt
Cc1ccc(S(=O)(=O)Nc2ccccc2C=Nc2cccc(C)c2C)cc1 | i | i | i | 0.0 | i | i
CN(C)S(=O)(=O)N1CCN(S(=O)(=O)c2ccc3ccccc3c2)CC1 | i | i | i | i | i | 73
O=C(/C=C/c1ccc(-c2cccc([N+](=O)[O-])c2)o1)N1CCOCC1 | i | i | i | i | i | 86
COc1ccc(Nc2c[nH]c(=O)[nH]c2=O)cc1 | nt | nt | nt | nt | nt | i
CCOC(=O)C(=O)Cc1cccnn1 | nt | nt | nt | nt | nt | 47
CC(=O)Nc1ccc(NC(=O)CCCSc2nc3ccccc3s2)cc1 | i | i | i | i | i | nt
COc1ccc(Cl)cc1NC(=O)Nc1ccccc1SC | i | i | i | i | i | i
COc1ccc(C(CCNCc2ccccc2)c2ccc(F)cc2)cc1 (centres undefined) | i | i | i | i | i | i
COCc1c(C(=O)Nc2nnc(C3CC3)s2)oc2ccccc12 | nt | nt | nt | nt | nt | i
O=C(NCc1ccc(Cl)cc1)c1n[nH]c([N+](=O)[O-])c1Cl | -8.5 | i | i | i | i | i
COc1ccc(NS(=O)(=O)c2cccc(C(=O)N3CCN(S(=O)(=O)c4ccccc4)CC3)c2)cc1 | nt | nt | nt | nt | nt | i
Cc1nc(Cl)c(C(=O)NC(=O)NCc2ccccc2)c(C)c1Cl | i | i | i | 0.0 | i | i
Cc1ccc(S(=O)(=O)N(C)C)cc1NC(=S)Nc1cccc2ccccc12 | i | i | i | i | 46 | i
Cc1ccc(OCC(=O)Nc2ccc3c(c2)C(=O)NC3=O)c(C)c1 | i | i | i | i | i | i
O=C(Nc1ccccc1N1CCN(C(=O)c2ccccc2)CC1)c1ccc(Cl)cc1 | i | i | i | i | i | i
Cc1cnc(NC(=O)CSc2nnc(COc3c(C)cccc3C)o2)s1 | i | i | i | i | i | 82
CSc1sc(C(=O)NCC2CC2)c2c1S(=O)(=O)N(C)c1ccccc1-2 | i | i | i | i | i | 93
Cc1noc(C)c1COc1ccc(CC(=O)NCc2ccccc2)cc1 | i | i | i | i | 18 | i
CCc1ccc(/C=N/NC(=O)c2cc(-c3ccncc3)nc3ccccc23)s1 | i | i | i | i | i | i
CCN(CC)S(=O)(=O)c1ccc2c(c1)[nH]c(=S)n2CC | i | i | i | i | i | i
CN(C)S(=O)(=O)c1ccc(Nc2ccc(-c3ccc4c(c3)OCCO4)nn2)cc1 | i | i | i | i | i | 69
CCCCC(CC)C(=O)Oc1ccc(O)c(C(C)(C)C)c1 (centres undefined) | i | i | i | i | 30 | i
O=C(CN1CC(c2ccccc2)CC1=O)OCc1cccc(Br)c1 (centres undefined) | i | i | i | i | i | i
SMILES | CHT inh | CHT PAM | pCIP destab | T cell modulator | GPR7 antagonist | DSG3 Ab inh
CN1C(=O)[C@H]2[C@@H](c3ccc(C(F)(F)F)cc3)N[C@]3(CCCN(CC4CCCCC4)C3=O)[C@H]2C1=O | nt | nt | nt | nt | nt | i
CCn1cc(C(=O)O)c(=O)c2cnc(N3CCNCC3)nc21 | i | 11 | i | i | i | nt
Cc1[nH]ccc2cc3nc4ccccc4c3cc12 | nt | nt | nt | nt | nt | i
O=C1OC(COc2ccc(Br)cc2)CN1c1ccccc1 (centres undefined) | i | i | i | i | i | 81.0
CC(OC(=O)[C@H](C)N=C1NS(=O)(=O)c2ccccc21)C(=O)Nc1ccc(F)c(F)c1F (some centres undefined) | nt | nt | nt | nt | nt | i
CN(C)c1ccc(/C=N/NC(=O)c2nnn(-c3nonc3N)c2CN2CCCCCC2)cc1 | i | i | nt | i | nt | nt
CCCNC(=O)c1nnsc1S(=O)c1ccc(Cl)cc1 (centres undefined) | nt | nt | i | nt | i | i
CCCCOc1ccc(/C=N/NC(=S)Nc2cccc(C)c2C)cc1 | i | i | i | i | i | 2.8
Cc1ccsc1C(=O)NCc1ccccc1Cl | i | i | i | i | i | i
COCOCCn1cc(CN2CCS(=O)(=O)N(Cc3ccc(-c4ccc(F)cc4)cc3)C(CC(C)C)C2=O)nn1 (centres undefined) | nt | nt | nt | nt | nt | i
O=C(CNC(=S)NC(=O)c1ccccc1Br)c1ccccc1 | i | i | i | i | i | 6.1
O=C(Cc1nnc(NC(=O)c2ccccc2)s1)N/N=C/c1ccco1 | i | i | i | 0.0 | i | i
N#CC(=C=[N-])c1nc2ccccc2nc1-[n+]1cccc(NC(=O)c2cccs2)c1 | i | i | i | i | i | 50.9
Cc1ccc(-n2nc3c(=O)n(C(C)C(=O)NCCc4cccs4)nc(C)c3c2C)cc1 (centres undefined) | -5.5 | i | i | i | i | i
CCc1cc2cc(C)cc(C)c2nc1Cl | i | i | i | i | i | i
CC(=O)Nc1ccc2sn(-c3ccccc3)c(=O)c2c1 | nt | nt | nt | nt | nt | 49
Cc1ccc(-n2ncc3c(=O)n(-c4cccc(C)c4)c(=O)[nH]c32)cc1 | nt | nt | nt | nt | nt | i
COc1ccc(S(=O)(=O)Nc2ccc(F)c(F)c2)cc1Cl | -6.44 | i | i | i | i | i
O=C(c1ccc2c(c1)CCC2)N1CCN(Cc2c(F)cccc2Cl)CC1 | nt | nt | nt | nt | nt | i
Cc1ccc(NC2=Nc3ccccc3N3C2=Nc2c(c(C)nn2-c2ccccc2)C3c2ccc(O)c(O)c2)cc1 (centres undefined) | nt | nt | i | nt | i | 91
CCN(CCCNC(=O)C1CCC(=O)N1Cc1ccccc1Cl)c1cccc(C)c1 (centres undefined) | i | i | i | i | i | 78
COc1ccc(C2(C)C(C#N)C(=O)NC(=O)C2C#N)cc1 (centres undefined) | nt | nt | nt | nt | nt | i
C=CCSc1nc(N)c(C#N)c(-c2ccccc2)c1C#N | i | i | i | i | i | 81
N#Cc1c(-c2ccc(Cl)cc2)cc(-c2ccccc2)nc1SCC(=O)O | i | i | i | i | i | i
COc1cccc(C2=CC(=O)C(C(C)(C)C)N2C(C)(C)C)c1 (centres undefined) | nt | nt | nt | nt | nt | i
SMILES | CHT inh | CHT PAM | pCIP destab | T cell modulator | GPR7 antagonist | DSG3 Ab inh
COc1ccccc1NC(=O)Cc1nc(=O)[nH]c(=O)[nH]1 | nt | nt | nt | nt | nt | i
CC(C)NCC(O)Cn1c2c(c3ccccc31)CCc1c-2cnn1-c1ccccc1 (centres undefined) | -6.5 | i | i | i | i | nt
O=C(Nc1ccccc1-c1ccccc1)c1cccc(C(F)(F)F)c1 | i | i | i | i | i | i
Cc1nc2ccccc2nc1OCC(=O)Nc1ccc2ccccc2c1 | i | i | i | i | i | 65
c1nc2sc3c(c2c2nnnn12)CCCC3 | i | i | i | i | 18 | i
Cc1ccc(S(=O)(=O)N2CCN(C(=O)N3CCCCC3)CC2)c(C)c1 | nt | nt | nt | nt | nt | i
O=C(CN1C(=O)NC2(CCCC2)C1=O)Nc1cccc(Cl)c1Cl | i | i | i | i | i | 56.6

Screens from PubChem BioAssay.
